Screening data (PubChem BioAssay)
The list is not random: actives were taken first. Their share in the collection is about 3.1%.
FN deposit inh – fibronectin deposition inhibition | inhibition, % at 12.6 µM | AH1F fibroblasts, Alexa488-fibronectin deposition fluorescence, overnight | 350,000 compounds, 0.086% hits;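 active = mean inhibition across replicates of 30% or more, regardless of how many single replicates reach that level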
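test system = AH1F fibroblasts assembling fluorescent fibronectin matrix | quantity = 10000 AH1F cells per well | buffer or medium = DMEM plus 2% serum, read in PBS | doses = single dose, pinned | incubation = 1 h cell attachment, overnight exposure to compound and label | detection = fluorescence at 485 nm excitation, 525 nm emission | read-out basis = inhibition from reduced deposited-fibronectin fluorescence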
Env fusion inh – HIV envelope-mediated fusion inhibition. HeLa-JRFL Env/CEM21 cell fusion, luciferase. inhibition, % at 12.3 µM. 360,000 compounds, 1.1% hits;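 active = mean replicate inhibition score of at least 50 and every replicate individually at or above 50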
EWS-Fli inh – blocks EWS/Fli oncoprotein-driven transcription | A673 NR0B1-luciferase reporter, viability-normalised | 350,000 compounds, 0.67% hits | inhibition, % at 12.6 µM;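 active = mean inhibition of at least 50% after viability correction, with every replicate also passing that limit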;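 also: firefly luciferase signal divided by Alamar Blue viability fluorescence both relative to DMSO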
FGF22 binding – shifts melting point of recombinant human FGF22. recombinant FGF22 thermal shift, SYPRO orange fluorescence; percent of sucrose octasulfate shift, DMSO zero. activity (Tm shift, normalised), % at 9.99 µM. 340,000 compounds, 1.5% hits. AID 651658;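 active = mean Tm shift, scaled 0 neutral to 100 positive control, at about 1.3% or above, every replicate too, limit read from the data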
Target sequence (Q9HCT0 whole entry, looked up): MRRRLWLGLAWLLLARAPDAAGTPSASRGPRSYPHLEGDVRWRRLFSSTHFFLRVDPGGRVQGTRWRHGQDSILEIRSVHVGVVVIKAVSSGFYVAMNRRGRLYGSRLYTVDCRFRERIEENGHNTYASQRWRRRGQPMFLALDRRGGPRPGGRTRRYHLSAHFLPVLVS
PGC1a acetyl inh – modulators of PGC1a acetylation | 350,000 compounds, 0.17% hits | inhibition, % at 15.6 µM | AID 651687 | U2OS PGC1a acetylation, AlphaScreen anti-acetyl-lysine; with virally co-expressed GCN5 acetyltransferase;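 active = every replicate shows inhibition of at least 40%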
PAX8 inh HTS – lowers PAX8-driven luciferase in RMG-I cells; RMG-I TPO-luciferase reporter, SteadyGlo, 24 h; inhibition, % at 12.6 µM; 360,000 compounds, 1.2% hits;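 active = mean replicate inhibition at least 60% with every replicate also reaching 60%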;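 also: luciferase light reporting Pax8 driven TPO promoter activity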
Each line names hits and unclear results; the compound was inactive in the other large screens; [ ] = remark or other dose.

O=C(O)c1cc(Nc2cc(Cl)c3nonc3c2[N+](=O)[O-])ccc1O	FGF22 binding 1.8
COc1ccc(CC(=O)NCc2nnc(SCc3ccc([N+](=O)[O-])cc3)n2C)cc1	none
C[C@@H]1CN([C@@H](C)CO)C(=O)c2cc(NC(=O)Nc3ccc4c(c3)OCO4)ccc2O[C@@H](C)CCCCO[C@H]1CN(C)Cc1ccc(C(F)(F)F)cc1	Env fusion inh 61[16.7 µM], PAX8 inh HTS 61 (no result: FN deposit inh)
COc1ccccc1NC(=O)N[C@H]1CC[C@@H](CC(=O)N[C@H](C)c2ccccc2)O[C@@H]1CO	none
Cc1ccc(N(C(=O)Cc2c[nH]c3ccccc23)C(C(=O)NC2CCCCC2)c2ccco2)cc1 (stereo unspecified)	Env fusion inh 84 (no result: EWS-Fli inh, FGF22 binding, PAX8 inh HTS)
CC1=C(C(=O)OCc2ccc3c(c2)OCO3)C(c2ccccc2OCc2ccccc2)NC(=O)N1 (stereo unspecified)	Env fusion inh 60.9 (no result: EWS-Fli inh, FGF22 binding, PAX8 inh HTS)
CCOC(=O)C1(Cc2ccccc2)CCCN(CCO)C1 (stereo unspecified)	none
CC(=O)Nc1cccc(C(=O)/C=C/c2ccc(C)cc2)c1	PAX8 inh HTS 75 (no result: PGC1a acetyl inh)
CNC[C@@H]1OCCCC[C@H](C)Oc2ccc(NC(=O)c3ccncc3)cc2C(=O)N([C@H](C)CO)C[C@@H]1C	none (no result: FN deposit inh)
COc1ccc(CN2CCN(C(=O)c3ccc(S(=O)(=O)NCc4ccco4)cc3)CC2)cc1	none (no result: FGF22 binding)
Cc1ccc2c(CC(=O)OCC(=O)Nc3ccc(Cl)cn3)coc2c1	PAX8 inh HTS 119.0 (no result: PGC1a acetyl inh)
Cc1ccc(OCCNCc2ccccc2)c(C)c1	none
Cc1nnc(N2C(=O)c3cccc4c([N+](=O)[O-])ccc(c34)C2=O)s1	EWS-Fli inh 68.2
CC(C)[C@H](NC(N)=O)C(=O)Nc1ccc(Oc2ccccc2)cc1	FGF22 binding 43.3
COc1ccc(NC(=O)Nc2ccc3c(c2)C(=O)N([C@@H](C)CO)C[C@H](C)[C@@H](CN(C)S(=O)(=O)c2c(C)noc2C)OCCCC[C@H](C)O3)cc1	Env fusion inh 68[16.7 µM] (no result: FN deposit inh)
O=C(N/N=C/c1cc2c(cc1Br)OCO2)c1cccnc1	FGF22 binding 43.4 (no result: PGC1a acetyl inh)
COc1cccc(S(=O)(=O)N2C[C@@H]3N[C@H](C2)C3c2ccc(-c3ccccc3OC)cc2)c1 (stereo partly specified)	none (no result: Env fusion inh, FGF22 binding)
CC(C)C[C@H](NC(=O)c1nc[nH]c1C(=O)N[C@@H](CCCCNC(=O)OC(C)(C)C)C(=O)OC(C)(C)C)C(=O)OCc1ccccc1	PAX8 inh HTS 82.1
C[C@@H]1CCCCO[C@@H](CN(C)C(=O)CCC(F)(F)F)[C@@H](C)CN([C@H](C)CO)C(=O)c2cc(NS(=O)(=O)c3cn(C)cn3)ccc2O1	none (no result: FN deposit inh)
COc1ccc2c3c(n(C)c2c1)[C@H](CO)N(C(=O)NC(C)C)CC31CN(CC2CC2)C1	none (no result: FN deposit inh, Env fusion inh, PGC1a acetyl inh)
COc1ccccc1OCCOc1ccc(/C=C2\C(=N)N3N=C(S(C)(=O)=O)SC3=NC2=O)cc1	FGF22 binding 2.1
COc1ccc(Nc2nc(N)nc(CSc3nccn3C)n2)cc1	FGF22 binding 44 (no result: PGC1a acetyl inh)
O=C(CNC(=O)c1cccs1)Nc1cccc(S(=O)(=O)N2CCOCC2)c1	Env fusion inh 61 (no result: FN deposit inh)
C[C@H](CO)N1C[C@H](C)[C@H](CN(C)S(=O)(=O)c2ccccc2)Oc2ccc(NC(=O)Cn3cnnn3)cc2CC1=O	Env fusion inh 65[16.7 µM] (no result: FN deposit inh)
COC(=O)C[C@@H]1C[C@@H]2c3cc(NC(=O)Cc4ccncc4)ccc3O[C@@H]2[C@H](CO)O1	none
O=C(NC1=NCCS1)c1ccccc1Cl	none
COCCNC(=O)COc1ncnc2scc(-c3ccc(F)cc3)c12	FGF22 binding 43.4 (no result: PGC1a acetyl inh)
CCCCCCCn1c(NC(=O)CC)nc2ccccc21	Env fusion inh 72
Fc1cccc(F)c1/C=N/N1CCOCC1	none
COc1ccc2c3c([nH]c2c1)[C@@H](CO)N(C(=O)c1cccnc1)CC31CCN(C(=O)Nc2cccc(F)c2)CC1	none (no result: FN deposit inh, PGC1a acetyl inh, PAX8 inh HTS)
O=C(CCc1c[nH]c2ccccc12)Nc1ccc(Nc2ccccc2)cc1	FGF22 binding 1.4 (no result: PGC1a acetyl inh)
Cc1cc2c(c(C)c1CCO[C@@H]1O[C@H](CO)[C@@H](O)[C@H](O)[C@H]1O)C(=O)[C@@H](C)[C@@H]2O	PAX8 inh HTS 86
COc1ccc(S(=O)(=O)N(C)C[C@@H]2Oc3ccc(NC(=O)C4CC4)cc3CC(=O)N([C@H](C)CO)C[C@H]2C)cc1	none (no result: FN deposit inh, PAX8 inh HTS)
O=C(O)C[C@@H]1CC[C@@H](NC(=O)c2ccncc2)[C@H](CO)O1	Env fusion inh 63[16.7 µM]
COc1ccc(S(=O)(=O)Nc2ccc3c(c2)C(=O)N([C@H](C)CO)C[C@H](C)[C@H](CN(C)C(=O)c2ccccc2)OCCCC[C@@H](C)O3)cc1	none (no result: PGC1a acetyl inh)
